Here are results for 14 compounds from ChEMBL document CHEMBL1145024, “Unique structure-activity relationship for 4-isoxazolyl-1,4-dihydropyridines” (J Med Chem, 2003).

For one assay, the species on record is Homo sapiens. The experiment in a line: Percent recovery of Human embryonic kidney tsa-201 cells. The class given is functional.
Assay [1] in a line: Maximum inhibition of L-type calcium channel expressed in HEK tsa-201 cells from Patch Clamp analysis. It counts as functional, HEK293. Put shortly: (§1)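 Whole-cell patch clamp on GFP-positive tsa-201 cells transiently co-transfected (calcium phosphate) with α1C, β1b, α2-δ and GFP, then held at 28 °C for 2–4 days. Bath contained 5 mM BaCl2 as the charge carrier (pH 7.2), and pipettes held CsMS/EGTA. Currents were elicited from −80 mV to test potentials. Compound was diluted from a 10 mM DMSO stock and microperfused, and dose–response curves were fitted individually.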

Assay [2] in a line: Inhibition of L-type calcium channel subunits alpha1C, beta1b, and alpha2-delta subunits expressed in Human embryonic kidney tsa-201 cells. It counts as cell-based. Put shortly:
as §1

Compound `COC(=O)C1=C(C)N=C(C)/C(=C(/O)OC)C1c1c(-c2ccc(Br)cc2)noc1C` (stereo not given) yielded a Recovery in the assay listed under Homo sapiens of 60%. For the same compound, the Max inhibition in assay [1] is recorded as 88. Also, the IC50 – broadly, the midpoint of a concentration-inhibition curve – in assay [2] was found to be 580 nM.

`CCOC(=O)C1=C(C)N=C(C)/C(=C(/O)OCC)C1c1c(-c2ccccc2Cl)noc1C` (stereo not given) registered a Recovery in the assay listed under Homo sapiens of 65%. Besides, the Max inhibition in assay [1] stood at 70. Also, the IC50 in assay [2] came to 9680 nM.

Consider `COC(=O)C1=C(C)N=C(C)/C(=C(/O)OC)C1c1c(-c2ccc(F)cc2)noc1C` (stereo not given), for which the Recovery in the assay filed under Homo sapiens was determined as 66%. In addition, the Max inhibition in assay [1] was 93. Moreover, in assay [2], the IC50 amounted to 2710 nM.

In the assay listed under Homo sapiens, `COC(=O)C1=C(C)N=C(C)/C(=C(/O)OC)C1c1c(-c2ccc(Cl)cc2)noc1C` (stereo not given) registered a Recovery of 64%. Also, the Max inhibition in assay [1] worked out at 85. Besides, the IC50 in assay [2] worked out at 1740 nM.

The compound `CCOC(=O)C1=C(C)N=C(C)/C(=C(/O)OCC)C1c1c(-c2cccc(Cl)c2)noc1C` (stereo not given) had a Recovery in the assay filed under Homo sapiens of 65%. For the same compound, the Max inhibition in assay [1] came out at 100. The IC50 in assay [2] amounted to 1980 nM.

With `CCOC(=O)C1=C(C)N=C(C)/C(=C(/O)OCC)C1c1c(C)noc1CCc1ccc2ccccc2c1` (stereo not given), the Recovery in the assay filed under Homo sapiens was 41%. In assay [1], the Max inhibition is recorded as 100. Besides, the IC50 in assay [2] was determined as 1180 nM.

Turning to `CCOC(=O)C1=C(C)N=C(C)/C(=C(/O)OCC)C1c1c(C)noc1C` (stereo not given), the Recovery in the assay listed under Homo sapiens stood at 87%. Besides, the Max inhibition in assay [1] turned out to be 100. The IC50 in assay [2] came out at 8100 nM.

In turn, `CCOC(=O)C1=C(C)N=C(C)/C(=C(/O)OCC)C1c1c(-c2ccccc2OC)noc1C` (stereo not given) had a Recovery in the assay listed under Homo sapiens of 69%. In addition, the Max inhibition in assay [1] is 55.

Consider `CCOC(=O)C1=C(C)N=C(C)/C(=C(/O)OCC)C1c1c(C)noc1CCc1cccc2ccccc12` (stereo not given), for which, in the assay listed under Homo sapiens, the Recovery is 43%. The Max inhibition in assay [1] is 76. Moreover, the IC50 in assay [2] was 470 nM.

In the case of `CCOC(=O)C1=C(C)N=C(C)/C(=C(/O)OCC)C1c1c(-c2cc(Cl)ccc2OC)noc1C` (stereo not given), in the assay listed under Homo sapiens, the Recovery amounted to 82%. Also, the Max inhibition in assay [1] was 33. For the same compound, in assay [2], the IC50 amounted to 6860 nM.

`CCOC(=O)C1=C(C)N=C(C)/C(=C(/O)OCC)C1c1c(C)noc1CCc1cccc(OC)c1` (stereo not given): in the assay filed under Homo sapiens, the Recovery came to 49%. In assay [1], the Max inhibition was 100. Moreover, in assay [2], the IC50 worked out at 1590 nM.

For the compound `CCOC(=O)C1=C(C)N=C(C)/C(=C(/O)OCC)C1c1c(C)noc1CCc1cccc(Br)c1` (stereo not given), the Recovery in the assay filed under Homo sapiens was 48%. The Max inhibition in assay [1] was 100. In addition, the IC50 in assay [2] amounted to 130 nM.

`CCOC(=O)C1=C(C)N=C(C)/C(=C(/O)OCC)C1c1c(-c2ccc(Cl)cc2)noc1C` (stereo not given) showed a Recovery in the assay listed under Homo sapiens of 77%. Also, the Max inhibition in assay [1] was found to be 100.

In the assay listed under Homo sapiens, `CCOC(=O)C1=C(C)N=C(C)/C(=C(/O)OCC)C1c1c(C)noc1CCc1ccccc1` (stereo not given) displayed a Recovery of 46%. In addition, the Max inhibition in assay [1] worked out at 100. The IC50 in assay [2] stood at 1790 nM.
